Experimental data from different studies.
Compare with care: the assays were run in different laboratories.
EGFR L858R/T790M: Epidermal growth factor receptor (EGFR, Homo sapiens, UniProt P00533, L858R/T790M)
EGFR del746-750: Epidermal growth factor receptor (EGFR, Homo sapiens, UniProt P00533, del746-750)
EGFR T790M: Epidermal growth factor receptor (EGFR, Homo sapiens, UniProt P00533, T790M)
EGFR: Epidermal growth factor receptor (EGFR, Homo sapiens, UniProt P00533)
EGFR del752-759: Epidermal growth factor receptor (EGFR, Homo sapiens, UniProt P00533, del752-759)
EGFR A750P/del747-749: Epidermal growth factor receptor (EGFR, Homo sapiens, UniProt P00533, A750P/del747-749)
EGFR del747-750/T751S: Epidermal growth factor receptor (EGFR, Homo sapiens, UniProt P00533, del747-750/T751S)
EGFR L861Q: Epidermal growth factor receptor (EGFR, Homo sapiens, UniProt P00533, L861Q)
EGFR L858R: Epidermal growth factor receptor (EGFR, Homo sapiens, UniProt P00533, L858R)
EGFR G719C: Epidermal growth factor receptor (EGFR, Homo sapiens, UniProt P00533, G719C)

Cc1cnc(NC2CCOCC2)nc1-n1cnc(C(=O)NC(CN)c2cc(F)cc(Cl)c2)c1 (centres unmarked)  remaining activity (EGFR L858R/T790M; enzyme activity, inhibitor, radiometric; 1 µM): 109%
F[C@@H]1CCN(c2nccc(-c3cnn4ncccc34)n2)C1  remaining binding (EGFR del746-750; binding; 1 µM): 66%
Cc1cc(NC(=O)c2cccc3cc(-c4cccc5[nH]nc(N)c45)ccc23)ccc1F  activity vs control (EGFR T790M; enzyme activity, inhibitor; 0.1 µM): 98%
Cc1ccc(C(=O)NCc2ccsc2)cc1C#Cc1cn(C(C)C)c2ncnc(N)c12  activity vs control (EGFR; enzyme activity, inhibitor; 1 µM): 86%
CC(C)[C@@H]1NC(=O)[C@H](CCCNC(=N)N)NC(=O)[C@H](Cc2ccc(O)cc2)NC(=O)[C@H](C(C)C)NC(=O)[C@H](C(C)C)NC(=O)[C@H](CCCNC(=N)N)NC(=O)[C@H](CC(=O)O)NC(=O)[C@H](CC(=O)O)NC(=O)[C@H](C)NC(=O)[C@H](Cc2ccc(O)cc2)NC(=O)[C@H](Cc2ccc(O)cc2)NC(=O)[C@H](Cc2ccccc2)NC(=O)[C@@H](Cc2ccc(O)cc2)NC(=O)CSC[C@@H](C(=O)NCC(N)=O)NC(=O)CC(c2ccccc2)NC1=O (some centres unmarked)  kon (EGFR; binding, SPR): 40200 M⁻¹ s⁻¹
N[C@@H]1CCN(c2nccc(-c3cnn4ncccc34)n2)C1  remaining binding (EGFR del746-750; binding; 1 µM): 100%
CCC(=O)Nc1cc(Nc2nc(N3CCc4sccc4C3)c3cccnc3n2)c(OC)cc1N1CCN(CC)CC1  inhibition (EGFR L858R/T790M; enzyme activity, inhibitor, ELISA; 0.1 µM): 19.2%
Cn1nc(C(F)(F)F)cc1-c1cnc(N2CCc3cc(S(=O)(=O)Nc4c(F)cc(Cl)cc4F)cc(N4CCCC4=O)c32)nc1  remaining binding (EGFR del752-759; cell-free assay, competition with immobilised ligand; 1 µM): 100%
O=C(Nc1cccc(Nc2cc(Nc3cccc(C(F)(F)F)c3)ncn2)c1)C1CC1  remaining signal (EGFR; cell-free assay; 0.5 µM): 5.82%
COc1cc2ncnc(Nc3ccc(Oc4ccccc4)cc3C)c2cc1OC  inhibition (EGFR L858R/T790M; enzyme activity, inhibitor; 1 µM): 26%
CCN(CC)CCNC(=O)c1c(C)[nH]c(/C=C2\C(=O)Nc3ccc(Cl)cc32)c1C  remaining signal (EGFR; cell-free assay; 0.5 µM): 97%
Cc1nc(C2CCN(C(=O)c3ccc(OC(F)(F)F)cc3N)CC2)c2ncc(N3CCN(C)CC3)cc2n1  remaining binding (EGFR A750P/del747-749; cell-free assay, competition with immobilised ligand; 1 µM): 70%
CC/C(=N\NC(=O)NCc1cccc(O)c1)c1ccc(O)c(C)c1O  inhibition (EGFR; enzyme activity, inhibitor; 0.1 µM): 4.5%
CN(CCCC(F)(F)F)c1nccc(-c2cnn3ncccc23)n1  remaining binding (EGFR; binding; 1 µM): 86%
O=C(NCCCN1CCOCC1)c1ccc(Nc2ncc(Cl)c(-c3ccc(Cl)s3)n2)cc1  remaining binding (EGFR L858R/T790M; binding, competition with immobilised ligand; 1 µM): 55%
C=CC(=O)Nc1cc(Nc2nc(Nc3cnn(C)c3)c3sccc3n2)c(OC)cc1N(C)CCN(C)C  inhibition (EGFR L858R/T790M; enzyme activity, inhibitor, ELISA; 0.1 µM): 6.7%
Cc1c(C(=O)O)cc(-c2ccc(C3CCNCC3)cc2)c2ccc(-c3ccc(C(F)(F)F)cc3)cc12  remaining binding (EGFR del747-750/T751S; cell-free assay, competition with immobilised ligand; 1 µM): 100%
COc1cc2ncnc(Nc3ccc(Oc4ccccc4)c(C)c3C)c2cc1OC  inhibition (EGFR; enzyme activity, inhibitor; 1 µM): 91%
CN(c1nccc(-c2cnn3ncccc23)n1)C1CC1  remaining binding (EGFR del752-759; binding; 1 µM): 100%
C=CC(=O)Nc1cccc(Oc2nc(Nc3ccc(N4CCN(C)CC4)cc3)nc3ccsc23)c1  inhibition (EGFR L858R/T790M; enzyme activity, inhibitor, ELISA; 0.1 µM): 98.4%
O=C(Nc1cnn(-c2csc(C(=O)NC3COC3)c2)c1)Nc1ccccc1Cl  remaining activity (EGFR; enzyme activity, inhibitor; 5 µM): 99.7%
CCC(=O)Nc1cc(Nc2nc(N3CCc4sccc4C3)c3cccnc3n2)c(OC)cc1N1CCSCC1  inhibition (EGFR L858R/T790M; enzyme activity, inhibitor, ELISA; 0.1 µM): 28.8%
CN(C)C(=O)Cn1cc(-c2nc(C3(c4ccc(-c5cnc(N)nc5)cc4)CC3)no2)cn1  remaining binding (EGFR A750P/del747-749; cell-free assay, competition with immobilised ligand; 1 µM): 80%
COc1cc(-c2cc(-c3ccc(N4CCNCC4)cc3)cnc2N)cc(OC)c1OC  inhibition (EGFR L861Q; enzyme activity, inhibitor; 1 µM): 33%
CC(=O)c1c(NS(C)(=O)=O)c2cc(-c3ccc(Cl)cc3)c(-c3ccc(Cl)cc3Cl)nc2n(C)c1=O  remaining binding (EGFR L861Q; cell-free assay, competition with immobilised ligand; 1 µM): 100%
Cc1ccc(NC(=O)c2ccc(CN3CCN(C)CC3)cc2)cc1Nc1nc(-c2cccnc2)cs1  remaining signal (EGFR; cell-free assay; 0.5 µM): 99.6%
Cc1ccc(NC(=O)c2ccc(C)c(C(F)(F)F)c2)cc1C#Cc1nn(C2CCC(O)CC2)c2ncnc(N)c12 (centres unmarked)  remaining signal (EGFR L858R; cell-free assay; 10 µM): 21%
C[C@@H]1CCN(c2nccc(-c3cnn4ncccc34)n2)C1  remaining binding (EGFR G719C; binding; 1 µM): 87%
COc1cc(Cl)c(C(=O)N[C@@H](CN[C@H]2CC[C@@H](N)CC2)Cc2ccc(C#N)cc2)cc1-c1ccc(CN[C@H](C)c2ccc(C)cc2)o1  remaining activity (EGFR; enzyme activity, inhibitor; 1 µM): 103%
CC(C)c1ccc(NC(=O)c2cccs2)c(-c2nc3ccccc3[nH]c2=O)c1  activity vs control (EGFR; enzyme activity, inhibitor; 1 µM): 93%
c1cnn2ncc(-c3ccnc(N4CCC45COC5)n3)c2c1  remaining binding (EGFR L858R; binding; 1 µM): 84%
N#Cc1ccc(Nc2ccc3[nH]c(=O)[nH]c3c2)c(Cl)c1  remaining binding (EGFR del747-750/T751S; cell-free assay, competition with immobilised ligand; 1 µM): 100%
Cc1cnn2ncc(-c3ccnc(N(C)C)n3)c2c1  remaining binding (EGFR T790M; binding; 1 µM): 100%
CC(C)(C)c1nc(-c2cccc(NS(=O)(=O)c3c(F)cccc3F)c2F)c(-c2ccnc(N)n2)s1  remaining activity (EGFR; enzyme activity, inhibitor, radiometric; 1 µM): 119%
Cn1nc(C(=O)NCc2ccc(C(=O)O)cc2)cc1-c1ccc2[nH]ccc2c1  remaining binding (EGFR; cell-free assay, competition with immobilised ligand; 0.1 µM): 100%
Cc1ccc(C(=O)Nc2ccc(CN3CCN(C)CC3)c(C(F)(F)F)c2)cc1C#Cc1cnc2cccnn12  remaining signal (EGFR G719C; cell-free assay; 23.5 nM): 88%
CN(C)c1nccc(-c2cnn3ncccc23)n1  remaining binding (Epidermal growth factor receptor (EGFR, Homo sapiens, UniProt P00533, G719S); binding; 1 µM): 100%
CCC(=O)N[C@H]1CC[C@@H](C(=O)N(C)c2ccc(-c3nc4ccccc4o3)cc2)C1  remaining binding (Epidermal growth factor receptor (EGFR, Homo sapiens, UniProt P00533, del747-752/P753S); cell-free assay, competition with immobilised ligand; 1 µM): 79%
Nc1ncnc2occ(-c3ccc(NC(=O)Nc4cc(C(F)(F)F)ccc4F)cc3)c12  remaining signal (EGFR L858R; cell-free assay; 20 µM): 19%
CCOc1cc2ncnc(Nc3cccc(Br)c3)c2cc1OCC  remaining signal (EGFR; cell-free assay; 0.5 µM): 2.02%
CC(C)[C@@H]1NC(=O)CCNC(=O)CCNC(=O)[C@H](Cc2ccc(O)cc2)NC(=O)[C@H](Cc2ccc(O)cc2)NC(=O)[C@H](Cc2ccccc2)NC(=O)[C@@H](Cc2ccc(O)cc2)NC(=O)CSC[C@@H](C(=O)NCC(N)=O)NC(=O)CCNC(=O)[C@H](CCCNC(=N)N)NC(=O)[C@H](CCCNC(=N)N)NC(=O)[C@H](Cc2ccc(O)cc2)NC(=O)[C@H](C(C)C)NC(=O)[C@H](C(C)C)NC(=O)[C@H](CC(N)=O)NC1=O  kon (EGFR; binding, SPR): 217000 M⁻¹ s⁻¹
